The sample as a whole holds a higher share of hits than the screen did.
GASC1 inh – KDM4C (human) demethylase inhibition; Q9H3R0; GST-KDM4C 2-372, H3K9me3 peptide, LANCE TR-FRET; inhibition, % at 12.5 µM; 96,000 compounds, 0.15% hits; AID 720574;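 active = mean replicate inhibition above about 25%, with at least 55% of replicates also reaching it, limit read from the data, passing the limit was not always enough; inconclusive = only one of those two conditions met; inactive = neither condition met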
Target sequence (Q9H3R0 2-372 limits assumed): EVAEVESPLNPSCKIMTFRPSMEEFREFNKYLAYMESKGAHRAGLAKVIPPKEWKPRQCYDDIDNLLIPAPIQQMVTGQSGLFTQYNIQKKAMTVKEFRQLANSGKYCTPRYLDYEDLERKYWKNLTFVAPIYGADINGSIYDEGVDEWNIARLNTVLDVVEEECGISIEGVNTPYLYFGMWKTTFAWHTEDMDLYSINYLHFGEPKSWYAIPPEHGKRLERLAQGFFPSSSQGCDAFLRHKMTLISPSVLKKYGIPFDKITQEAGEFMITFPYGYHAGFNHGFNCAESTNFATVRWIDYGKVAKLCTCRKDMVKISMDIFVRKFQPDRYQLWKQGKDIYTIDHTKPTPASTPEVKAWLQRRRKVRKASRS
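reagent = H3K9me3 peptide substrate, Fe(II), 2-oxoglutarate | system = GST-tagged GASC-1 (JMJD2C) catalytic fragment, aa 2-372 | amount = enzyme final amount 10 nM | read-out = Fall in 671/618 emission ratio as inhibition | medium = HEPES buffer, pH 7.5, plus ascorbate | schedule = 30 min reaction, 60 min detection, RT | measured by = LANCE TR-FRET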
T cruzi growth-1 – blocks T. cruzi growth in NIH3T3 culture | T. cruzi beta-gal in NIH3T3, GalScreen luminescence, 90 h | inhibition, % at 8.34 µM | 77,000 compounds, 5.9% hits | AID 624255;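 active = mean inhibition above about 93%, with at least 55% of replicates each passing it, limit read from the data, passing the limit was not always enough; inconclusive = only one of those two conditions holds; inactive = neither condition holds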
IDH1 mut inh – inhibitors of human IDH1 R132H; AID 624101; O75874; IDH1 R132H reductase, diaphorase/resazurin fluorescence, 60 min; inhibition, % at 10 µM; 70,000 compounds, 0.18% hits; in the data active = inhibition above about 34%; inconclusive = no clear call, values can overlap the other calls; inactive = below about 11%;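 also: 0% = DMSO and 100% = no enzyme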
T cruzi growth-2 – blocks T. cruzi growth in NIH3T3 host cells; shares compounds with T cruzi growth-1; T. cruzi beta-gal in NIH3T3, GalScreen luminescence, 90 h; inhibition, % at 8.35 µM; 5,600 compounds, 72% hits; AID 651739;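 active = mean replicate inhibition above about 95% and at least 55% of replicates individually reaching it, limit read from the data; inconclusive = only one of the two criteria is met; inactive = neither criterion is met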
T cruzi growth-3 – blocks T. cruzi growth in NIH3T3 host cells | shares compounds with T cruzi growth-1 | T. cruzi beta-gal in NIH3T3, GalScreen luminescence, 90 h | AID 651740 | 5,600 compounds, 21% hits | inhibition, % at 2.09 µM;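 active = mean inhibition above about 95%, with at least 55% of replicates also reaching it, limit read from the data; inconclusive = meets just one of the two conditions; inactive = meets neither condition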;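 also: plate controls were neutral control median for no effect and positive control median for full effect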
3T3 cytotox – NIH/3T3 (mouse) viability loss; 5,600 compounds, 14% hits; AID 651742; cytotoxicity (signal decrease), % at 8.35 µM; NIH/3T3 viability, CellTiter-Glo ATP luminescence, 90 h; shares compounds with T cruzi growth-1;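 active = mean signal decrease across replicates above about 35% based on untreated-well scatter, with enough replicates individually passing, limit read from the data; inconclusive = no rule stated though some were filed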;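 also: 0% = median of neutral control wells and 100% = median of positive control wells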
3T3 cytotox 2 – kills mouse NIH/3T3 fibroblasts | shares compounds with T cruzi growth-1 | 5,600 compounds, 56% hits | NIH/3T3 viability, CellTiter-Glo ATP luminescence, 90 h | inhibition, % at 24.9 µM;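 active = mean loss of cell viability signal at or above a set limit, and enough replicates individually reaching it; inconclusive = meets only the mean limit or only the replicate share; inactive = meets neither condition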;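 also: 0% = median of neutral control wells and 100% = median of positive control wells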
Starred values were filed as active, the others as inactive; ? = inconclusive; · = no result shown.

SMILES	GASC1 inh	T cruzi growth-1	IDH1 mut inh	T cruzi growth-2	T cruzi growth-3	3T3 cytotox	3T3 cytotox 2
C[C@@H]1CN([C@H](C)CO)S(=O)(=O)c2ccc(C3=CCCCC3)cc2O[C@H]1CN(C)S(=O)(=O)c1ccc(F)cc1	-1	122*	2	103*	82	42*	88*
C[C@@H]1CCCCO[C@@H](CN(C)CC2CC2)[C@H](C)CN([C@H](C)CO)C(=O)c2cc(NC(=O)Nc3ccc(C(F)(F)F)cc3)ccc2O1	0	53	4	·	·	·	·
Cc1noc(C)c1S(=O)(=O)Nc1ccc2c(c1)C(=O)N([C@@H](C)CO)C[C@H](C)[C@H](CN(C)Cc1ccc(C(F)(F)F)cc1)OCCCC[C@H](C)O2	1	100*	·	96*	67	15	105*
COC(=O)c1c(N)c(C#N)c2n1CCC2	·	·	0	·	·	·	·
C[C@H](CO)N1C[C@H](C)[C@@H](CN(C)Cc2ccc(-c3ccccc3)cc2)OCc2cnnn2CCCC1=O	2	?	·	51	11	17	51*
COCC#Cc1ccc([C@H]2[C@@H](CO)N3CCCCN(C(=O)CN(C)C)C[C@H]23)cc1	-1	121*	·	50	35	-24	-4
CNC[C@@H]1Oc2ncc(C#CCC3CCCC3)cc2C(=O)N([C@H](C)CO)C[C@@H]1C	1	57	0	·	·	·	·
CC1(C(=O)NCCCn2ccnc2)CC1(Cl)Cl (stereo unspecified)	·	·	4	·	·	·	·
CC(C)C#Cc1ccc2c(c1)O[C@H](CN(C)C(=O)CC1CC1)[C@H](C)CN([C@H](C)CO)S2(=O)=O	-1	69	0	·	·	·	·
CC(C)CC#Cc1ccc2c(c1)O[C@@H](CN(C)S(=O)(=O)c1cccc(F)c1)[C@@H](C)CN([C@H](C)CO)S2(=O)=O	-1	120*	0	90	100*	18	57*
COc1ccc(CN(C)C[C@@H]2OCCCC[C@@H](C)Oc3ccc(NC(=O)Nc4ccc5c(c4)OCO5)cc3C(=O)N([C@H](C)CO)C[C@@H]2C)cc1	-1	102*	·	111*	11	11	23
CS(=O)(=O)N(CC(=O)NC1CC2CCC1C2)c1ccc(Cl)c(C(F)(F)F)c1 (stereo unspecified)	·	·	0	·	·	·	·
Cc1ccc(S(=O)(=O)Nc2ccc3c(c2)C(=O)N([C@@H](C)CO)C[C@H](C)[C@@H](CN(C)C(=O)Nc2cccc4ccccc24)OCCCC[C@@H](C)O3)cc1	-2	95	·	·	·	·	·
COc1ccc(CN2C(=O)c3cccc4cccc(c34)C2=O)cc1S(=O)(=O)N1CCOCC1	·	·	-1	·	·	·	·
N#C[C@H]1[C@H](c2ccc(C3=CCCCC3)cc2)[C@@H](CO)N1S(=O)(=O)c1cccc(F)c1	1	47	·	·	·	·	·
C[C@H]1CN([C@@H](C)CO)C(=O)Cc2cc(NC(=O)C3CCCCC3)ccc2O[C@@H]1CN(C)Cc1ccc2c(c1)OCO2	2	99*	1	96*	33	-19	14
C[C@H]1CN([C@@H](C)CO)S(=O)(=O)c2ccc(-c3ccccc3)cc2O[C@H]1CN(C)CC1CC1	1	112*	-2	81	43	28	79*
CC(C)NC(=O)N(C)C[C@@H]1Oc2cc(C#Cc3cccc(F)c3)ccc2S(=O)(=O)N([C@H](C)CO)C[C@@H]1C	14	61	0	·	·	·	·
CCOC(=O)c1c(NC(=O)CSc2nc3ccccc3[nH]2)sc2c1CCCC2	·	·	0	·	·	·	·
CC1(C)CC[C@]2(C(=O)O)CC[C@]3(C)C(=CCC4[C@@]5(C)CC[C@H](O[C@@H]6O[C@H](C(=O)O)[C@@H](O[C@@H]7OC[C@@H](O)[C@H](O)[C@H]7O)[C@H](O)[C@H]6O)C(C)(C)C5CC[C@]43C)C2C1 (stereo partly specified)	·	·	0	·	·	·	·
C[C@@H]1CCCCO[C@@H](CN(C)C(=O)Nc2ccc3c(c2)OCO3)[C@H](C)CN([C@H](C)CO)C(=O)c2cc(NS(=O)(=O)c3ccc(Cl)cc3)ccc2O1	-1	?	·	101*	62	-18	6
C[C@@H]1CCCCO[C@@H](CN(C)S(=O)(=O)c2ccccc2)[C@@H](C)CN([C@H](C)CO)C(=O)c2cc(NS(=O)(=O)c3ccc(F)cc3)ccc2O1	·	22	1	·	·	·	·
C[C@H](CO)N1C[C@H](C)[C@H](CN(C)Cc2ccc3c(c2)OCO3)OCCCC[C@H](C)Oc2ccc(NC(=O)Nc3ccc4c(c3)OCO4)cc2C1=O	0	·	-1	·	·	·	·
O=C(C1CC1)N1CC2(C1)[C@@H](c1ccccc1)[C@@H](CO)N2Cc1nccs1	1	·	·	·	·	·	·
CCCC#Cc1ccc2c(c1)O[C@H](CN(C)S(=O)(=O)c1cccc(OC)c1)[C@H](C)CN([C@H](C)CO)S2(=O)=O	8	121*	0	103*	98*	33	25*
SMILES	GASC1 inh	T cruzi growth-1	IDH1 mut inh	T cruzi growth-2	T cruzi growth-3	3T3 cytotox	3T3 cytotox 2
COCCCNc1ncnc(N)c1[N+](=O)[O-]	·	·	-1	·	·	·	·
C[C@H](CO)N1C[C@H](C)[C@H](CN(C)Cc2ccncc2)Oc2cc(C#C[C@@H](C)O)ccc2S1(=O)=O	-1	91	6	·	·	·	·
CCc1cnc(N2[C@H](CO)[C@H](c3ccc(C#CC(C)C)cc3)[C@@H]2C#N)s1	2	89	·	·	·	·	·
Cc1cc(Nc2ccccc2NC(=O)c2ccc([N+](=O)[O-])cc2)n(-c2ccccc2)n1	·	·	0	·	·	·	·
Cc1ccc(S(=O)(=O)N(C)C[C@H]2OCCCC[C@@H](C)Oc3ccc(NC(=O)Nc4ccc(F)cc4)cc3C(=O)N([C@@H](C)CO)C[C@@H]2C)cc1	0	·	·	·	·	·	·
N#C[C@H]1[C@@H](c2ccc(C#Cc3cccc(F)c3)cc2)[C@@H](CO)N1C(=O)C1CCOCC1	5	22	·	·	·	·	·
Cc1noc(C)c1S(=O)(=O)N(C)C[C@H]1OCCCC[C@H](C)Oc2ccc(NC(=O)Nc3cccc4ccccc34)cc2C(=O)N([C@H](C)CO)C[C@H]1C	-1	·	1	·	·	·	·
Cc1ccc(S(=O)(=O)N(C)C[C@H]2Oc3c(NC(=O)Nc4cccc5ccccc45)cccc3C(=O)N([C@H](C)CO)C[C@H]2C)cc1	7	·	-1	·	·	·	·
C[C@@H]1CCCCO[C@H](CN(C)S(=O)(=O)c2ccc(Cl)cc2)[C@H](C)CN([C@@H](C)CO)C(=O)c2cc(NS(=O)(=O)c3ccc(F)cc3)ccc2O1	-1	73	2	·	·	·	·
COc1cc2c(cc1OC)CN(C(=O)CSc1ncnc3sc4c(c13)CCC(C)C4)CC2 (stereo unspecified)	·	·	0	·	·	·	·
O=C(CSc1n[nH]c(-c2ccc(Cl)cc2)n1)Nc1cccc(Br)c1	·	·	0	·	·	·	·
CCc1csc(N2[C@@H](C#N)[C@@H](c3ccc(-c4ccc(F)cc4)cc3)[C@@H]2CO)n1	-3	98*	·	98*	73	49*	83*
Cc1cccc(-c2ccc([C@@H]3[C@H]4CN(CCC(F)(F)F)CCCCN4[C@H]3CO)cc2)c1	-2	99*	·	103*	85	41*	105*
Cc1ccc(NC(=O)CSC2CC(=O)N(c3ccc(Cl)cc3)C2=O)cc1 (stereo unspecified)	·	·	0	·	·	·	·

Screening results (PubChem BioAssay)
